One series relates to Bacillus subtilis. Briefly: Antibacterial activity against drug sensitive Bacillus subtilis 168 assessed as reduction in bacterial growth by broth microdilution method. It is filed as functional. In a few lines: (§1)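 MICs were determined by standard twofold serial broth microdilution in lysogeny broth (LB) medium.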
For series [1], the system named is Escherichia coli. Put plainly: Antibacterial activity against drug sensitive Escherichia coli DH5alpha assessed as reduction in bacterial growth by broth microdilution method. The class given is functional. In a few lines:
as §1

In a further series the test system is Pseudomonas aeruginosa. Briefly: Antibacterial activity against drug sensitive Pseudomonas aeruginosa PAO1 assessed as reduction in bacterial growth by broth microdilution method. The class given is functional. In a few lines:
as §1

A further series relates to Klebsiella pneumoniae. Briefly: Antibacterial activity against drug-resistant Klebsiella pneumoniae assessed as reduction in bacterial growth by broth microdilution method. It is filed as functional. In a few lines:
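Twofold serial dilution (microdilution) MIC in lysogeny broth (LB) medium against drug-resistant strains: MRSA USA300, vancomycin-resistant Enterococci, Klebsiella pneumoniae.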

Series [2] has as its system Staphylococcus aureus. Briefly: Drug resistance, ratio of MIC for Staphylococcus aureus after 15 days to MIC for Staphylococcus aureus after initial exposure. The class given is functional. As to conditions: time 15 day. In a few lines: (§2)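 Resistance development: MRSA serially subcultured in fresh medium starting from the initial MIC. MIC reassessed every 24 h over 24 days, alongside a reference antibiotic given in twofold dilutions.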

In series [3] the test system is Staphylococcus aureus. Put plainly: Antibacterial activity against methicillin-resistant Staphylococcus aureus measured for 15 days. As to conditions: time 15.0 day. It is filed as functional, organism-based. The gist of the method:
as §2

In series [4] the test system is Escherichia coli. Put plainly: Antibacterial activity against Escherichia coli measured for 9 days. As to conditions: time 9.0 day. It is filed as functional, organism-based. In a few lines: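 E. coli was serially subcultured in fresh medium, starting from the initial MIC. The MIC was redetermined every 24 h. A reference antibiotic was tested in parallel by twofold dilution. The regimen ran for 24 days in total.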

Series [5] concerns Staphylococcus aureus. Put plainly: Bactericidal activity against methicillin-resistant Staphylococcus aureus assessed as reduction in colony forming unit at 3 times MIC […] by time kill assay. It is filed as functional.
A short description of series [6]: Cytotoxicity against human HEK293 cells assessed as inhibition of cell growth incubated for 24 hrs by MTT assay. The class given is toxicity, cell-based. In a few lines: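 MTT assay with 24 h exposure of cells to the samples. IC50 is the concentration giving 50% growth inhibition, reported as mean ± S.D. of three independent experiments.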
For series [7], the system named is Staphylococcus aureus. Put plainly: Antibiofilm activity against Methicillin-resistant Staphylococcus aureus assessed as reduction in number of viable cells at 16 times MIC incubated for 24 hrs. The class given is functional, organism-based.
The test system of series [8] is Staphylococcus aureus. Put plainly: Antibiofilm activity against Methicillin-resistant Staphylococcus aureus assessed as reduction in number of viable cells at 2 times MIC incubated for 24 hrs. The class given is functional, organism-based. The gist of the method: (§3)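 Biofilm eradication: mid-log MRSA at 2 × 10^6 CFU mL-1 grown 48 h to form biofilms, then washed with PBS. Biofilms exposed to compound at MIC, 2× or 3× MIC for 24 h; medium-only control. Biofilms dispersed with trypsin–EDTA, serial 10-fold dilutions plated, colonies counted after 24 h, expressed as log10 CFU mL-1.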

Series [9] relates to Staphylococcus aureus. Briefly: Antibiofilm activity against Methicillin-resistant Staphylococcus aureus assessed as reduction in number of viable cells at 3 times MIC incubated for 24 hrs. The class given is functional, organism-based. The gist of the method:
as §3

The test system of series [10] is Escherichia coli. Put plainly: Antibiofilm activity against Escherichia coli assessed as reduction in number of viable cells at 4 times MIC incubated for 24 hrs. It is filed as functional, organism-based. In a few lines: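 E. coli was grown to mid-log phase and adjusted to 2 × 10^6 CFU mL−1. Biofilms were grown for 48 h, then the spent medium was removed and loose cells were washed off with PBS. Compound was added at MIC, 2× MIC or 4× MIC for 24 h, with a sterile-medium control. Biofilms were dispersed with trypsin–EDTA, 10-fold dilutions were plated, and colonies were counted after 24 h as log10 CFU mL−1.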

Series [11] concerns Escherichia coli. Put plainly: Antibiofilm activity against Escherichia coli assessed as reduction in number of viable cells at 8 times MIC incubated for 24 hrs. It is filed as functional, organism-based.
Series [12] relates to Staphylococcus aureus. Put plainly: Antibacterial activity against methicillin-resistant Staphylococcus aureus assessed as effect on viable bacterial growth measured after 24 hrs. The class given is functional, organism-based.
Series [13] in a line: Plasma protein binding in dog assessed as unbound fraction measured after 4 hrs by rapid equilibrium dialysis based LC-MS/MS analysis. It is filed as ADME, cell-free, Canis lupus familiaris. In a few lines: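 Rapid equilibrium dialysis of dog plasma against PBS pH 7.4 across an 8000 MWCO membrane. A 10 mM stock was diluted 1:50 with water and added to the plasma side, with sarolaner as control. Plates were shaken for 4 h at 37 °C. Proteins were precipitated with ACN and both chambers quantified by LC-MS/MS. % free = buffer/plasma concentration × 100; % bound = 100 − % free. n = 4.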

The subject of series [14] is Cell membrane. Briefly: Induction of cell membrane permeabilization in methicillin-resistant Staphylococcus aureus assessed as increase in fluorescence intensity at 3 times MIC incubated for 8 hrs by PI staining based confocal laser scanning microscopic analysis. It is filed as subcellular. The gist of the method: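 Log-phase MRSA washed in PBS (10 mM, pH 7.2) and resuspended at 2 × 10^6 CFU mL-1 (OD600 0.2–0.4). Treated at 3× MIC for 8 h at 37 °C, PBS control. Stained with SYTO 9/propidium iodide 30 min in the dark, imaged by confocal laser scanning microscopy. Duplicate.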

In series [15] the test system is Cell membrane. Briefly: Induction of cell membrane integrity in Escherichia coli assessed as increase in K+ efflux at 3 times MIC by absorption spectrophotometric analysis. It is filed as subcellular. The gist of the method: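 Mid-log E. coli (6 h culture) was suspended to about 2 × 10^6 CFU mL−1 in 10 mM HEPES pH 7.3 plus 5 mM glucose (1:1). Cells were incubated with 3× MIC at 37 °C for various times, with a PBS control. Supernatant K+ was measured by atomic absorption spectrophotometry. Run in duplicate.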

Series [16] has as its system Cell membrane. Put plainly: Induction of cell membrane depolarization in methicillin-resistant Staphylococcus aureus assessed as increase in fluorescence intensity at 3 times of MIC measured up to 15 hrs by DiSC3-5 dye based fluorescence analysis. The class given is subcellular. The gist of the method: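 Membrane potential assay. Mid-log MRSA (6 h growth) pelleted and resuspended in 100 mM KCl, 5 mM HEPES (pH 7.3) and 5 mM glucose (1:1:1). Mixed with DiSC3(5) at 8 μM final and preincubated 40 min at 37 °C. Compound added at 3× MIC, water control. Fluorescence read at ex 622 / em 670 nm.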

In series [17] the test system is Cell membrane. Briefly: Induction of cell membrane depolarization in Escherichia coli assessed as increase in fluorescence intensity at 3 times of MIC measured up to 15 hrs by DiSC3-5 dye based fluorescence analysis. The class given is subcellular. The gist of the method:
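Mid-log E. coli (6 h culture) was resuspended in 100 mM KCl, 5 mM HEPES pH 7.3 and 5 mM glucose (1:1:1). Cells were loaded with DiSC3(5) at 8 μM final for 80 min at 37 °C, then exposed to 3× MIC. Fluorescence was read at ex 622 nm / em 670 nm, with a water control.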

Series [18] concerns Staphylococcus aureus. Briefly: Antibacterial activity against methicillin-resistant Staphylococcus aureus infected in Kunming mouse corneal infection model assessed as reduction in viable bacterial count at 6 mg/ml, TOP administered 3 times daily for 1 week. It is filed as functional, organism-based. As to conditions: time 1.0 weeks. In a few lines:
(§4)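 Corneal infection model: male and female Kunming mice (~20 g) immunosuppressed with daily i.p. cyclophosphamide for 3 days. Anesthetized with i.p. avertin (400 mg kg-1), corneas abraded and given 20 μL MRSA (6 × 10^7 CFU mL-1). From 24 h post-infection, treated by topical smear three times daily for one week. Controls: 5% glucose and 5% vancomycin. Six mice per group. Corneal viable counts measured.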

Series [19] relates to Staphylococcus aureus. Put plainly: Antibacterial activity against methicillin-resistant Staphylococcus aureus infected in Kunming mouse corneal infection model assessed as reduction in viable bacterial count at 3 mg/ml, TOP administered 3 times daily for 1 week. It is filed as functional, organism-based. As to conditions: time 1.0 weeks. The gist of the method:
as §4

Converted amounts (≈) assume the structure as drawn. The source made the active and inactive calls. The rule behind the calls is not given here.

With `CC(C)(C)c1ccc(CCNc2nc3ccccc3nc2N)cc1`, the MIC is 8 µg/mL (≈ 25 µM) in the series with Bacillus subtilis, 4 µg/mL (≈ 12.5 µM) in the series with Escherichia coli [1], 64 µg/mL (≈ 200 µM) with Pseudomonas aeruginosa and 128 µg/mL (≈ 399 µM) in the series with Klebsiella pneumoniae. The Ratio in the series on Staphylococcus aureus [2] is recorded as 3. Besides, the outcome with Staphylococcus aureus [3], with Escherichia coli [4], in the series with Staphylococcus aureus [7], with Staphylococcus aureus [8], in the series with Staphylococcus aureus [9] and with Escherichia coli [10] was Active. Moreover, the outcome in the series with Escherichia coli [11], in the series on Staphylococcus aureus [12], with Cell membrane [15], in the series with Cell membrane [16], with Cell membrane [17] and with Staphylococcus aureus [18] was Active. Also, the Activity in the series with Staphylococcus aureus [5] is given as above 6 log10CFU/ml. For the same molecule, the IC50 at 24 h in [6] was 129 µg/mL (≈ 403 µM). Besides, the fraction unbound at 4 h in series [13] turned out to be 0.0731. Also, the result in the series with Cell membrane [14] and in the series on Staphylococcus aureus [19] was inactive.

Source of the values: ChEMBL document CHEMBL6177922, “Antibacterial activity of the structurally novel C-2 amine-substituted analogues based on quinoxaline” (RSC Med Chem, 2025).
